Test results taken from ChEMBL document CHEMBL2163334, “Discovery of highly potent and selective pan-Aurora kinase inhibitors with enhanced in vivo antitumor therapeutic index” (J Med Chem, 2012).

Tests used:
Aurora kinase A = molecular target: T1, Aurora kinase A (Homo sapiens, UniProt O14965); assay: Binding affinity to Aurora kinase A catalytic domain by competition binding assay
T1 sequence (O14965 whole entry): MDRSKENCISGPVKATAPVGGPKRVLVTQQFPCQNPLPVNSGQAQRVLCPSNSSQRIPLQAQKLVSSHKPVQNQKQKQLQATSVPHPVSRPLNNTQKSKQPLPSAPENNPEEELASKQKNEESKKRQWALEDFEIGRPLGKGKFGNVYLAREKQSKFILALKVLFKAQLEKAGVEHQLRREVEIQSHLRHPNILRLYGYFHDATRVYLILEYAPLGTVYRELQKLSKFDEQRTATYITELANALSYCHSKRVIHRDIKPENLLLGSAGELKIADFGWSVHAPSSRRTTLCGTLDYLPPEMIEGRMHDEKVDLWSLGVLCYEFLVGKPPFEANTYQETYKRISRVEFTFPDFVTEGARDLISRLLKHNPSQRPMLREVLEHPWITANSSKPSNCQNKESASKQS

Aurora kinase B [1] = molecular target: T2, Aurora kinase B (Homo sapiens, UniProt Q96GD4); assay: Binding affinity to Aurora kinase B catalytic domain by competition binding assay
T2 sequence (Q96GD4 whole entry, the tested form may be a part): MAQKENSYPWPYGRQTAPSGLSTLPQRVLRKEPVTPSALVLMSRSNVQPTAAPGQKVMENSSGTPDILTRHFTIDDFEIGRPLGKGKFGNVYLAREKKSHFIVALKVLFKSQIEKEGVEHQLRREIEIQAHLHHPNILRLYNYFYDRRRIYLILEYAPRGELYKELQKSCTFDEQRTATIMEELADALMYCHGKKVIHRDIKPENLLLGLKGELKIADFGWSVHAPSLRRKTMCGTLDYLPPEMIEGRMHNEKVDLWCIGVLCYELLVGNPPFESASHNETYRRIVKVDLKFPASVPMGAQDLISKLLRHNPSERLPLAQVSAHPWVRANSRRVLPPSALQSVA

Aurora kinase B [2] = molecular target: T2, Aurora kinase B; assay: Inhibition of Aurora kinase B-mediated histone H3 Ser10 phosphorylation in human HCT116 cells after 2 hrs by sandwich ELISA; assay type: cell-based, HCT-116
In short: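 HCT-116 cells seeded 4 × 10⁴/well, 4-6 h at 37 °C, then arrested overnight (16-18 h) with nocodazole at 66 ng/mL final. Treated 2 h with nine-point 3-fold dilutions in DMSO; lysed with phosphatase inhibitor, phospho-H3 (Ser10) sandwich ELISA read at 450 nm. IC50 = 50% inhibition of phosphorylation; duplicate runs averaged.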

HCT-116 = assay: Antiproliferative activity against human HCT116 cells after 72 hrs by BrdU-based ELISA; assay type: functional, cell-based; settings: HCT-116, 72 h
In short: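 HCT-116 cells in McCoy's 5A with 10% FBS and pen/strep, seeded 800 cells/well, left overnight at 37 °C, 5% CO2. Nine-point 3-fold serial dilutions in DMSO added for 72 h; BrdU colorimetric ELISA read at 450 and 690 nm. IC50 is the concentration halving proliferation; duplicate runs averaged.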

[3] = Clearance in Sprague-Dawley rat at 1 mg/kg, iv administered using PEG400/water as vehicle; assay type: ADME, organism-based; set-up: dose 1 mg/kg, route intravenous; settings: in vivo
In short: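 SD rats fasted overnight, given 1 mg/kg iv in PEG400/water (3:1, v/v); three per arm. Blood into K3 EDTA at 5, 15, 30 min, 1, 2, 4, 6, 24 h, spun at 4 °C; plasma extracted with six volumes acetonitrile plus internal standard and quantified by LC-MS/MS (C8 column, formic acid/ACN gradient).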

Row | Kd (Aurora kinase A) | Kd (Aurora kinase B [1]) | IC50 (Aurora kinase B [2]) | IC50 (HCT-116) | clearance [3] | Compound
1 | 11.5 nM | 3.1 nM | 6.2 nM | 3.1 nM | 62 mL/min/kg | COCCO[C@@H]1CCN(CC(=O)Nc2ccc(Sc3nc(Nc4cc(C)[nH]n4)c4cccn4n3)cc2)C1
2 | 16.9 nM | 6.1 nM | 44.8 nM | 12.5 nM | – | Cc1cc(Nc2nc(Sc3ccc(NC(=O)CN4CCC(C(=O)C(C)(C)C)C4)cc3)nn3cccc23)n[nH]1 (racemic)
3 | 39 nM | 14.8 nM | 420 nM | 227 nM | – | Cc1cc(Nc2nc(Sc3ccc(NC(=O)CN4CC[C@H](O)C4)cc3)nn3cccc23)n[nH]1
4 | 2.8 nM | 3.1 nM | 11.9 nM | 3.4 nM | – | Cc1cc(Nc2nc(Sc3ccc(NC(=O)CN4CC[C@@H]([S+]([O-])C(C)(C)C)C4)cc3)nn3cccc23)n[nH]1 (some centres not stated)
